Calb biofilm kill – clotrimazole potentiators killing C. albicans biofilm, primary screen, 4-compound mixtures. C. albicans biofilm persisters + clotrimazole, fluorescence viability; primary screen in compound mixtures of four per well. inhibition, % at 7.6 µM. actives 0.02% (n = 120,000);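 active = inhibition above 30.3% in the primary screen of four-compound pools, then above 30% when the compound was retested; inconclusive = passed the primary limit but could not be retested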;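 note: compounds exposed to preformed 24 h biofilms for 48 h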
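System: C. albicans CAF4-2 wild-type biofilms; Medium: RPMI/MOPS medium, pH 7.0; Reagent: Clotrimazole, 50 µg/mL; Times: biofilm formation 24 h, compound exposure 48 h, 37 °C; Detection: 2-h Alamar Blue fluorescence, 535/590 nm excitation/emission; Evaluation: percent inhibition of biofilm viability.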
ROMK primary – ROMK potassium channel modulators, primary screen, cell-based, thallium flux, MLSMR library | Tet-inducible ROMK, thallium flux fluorescence; actives lie on both sides | AID 1918, 2009 | B-score at 10 µM | actives 2% (n = 130,000);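 active = signal ratio slope over the read window, or its plate-corrected B-score, at least 3 SD from the plate mean, either direction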;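 note: B-score of the F/F0 ratio slope over 7 to 12 s after thallium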
Target sequence (P48048 whole entry, looked up): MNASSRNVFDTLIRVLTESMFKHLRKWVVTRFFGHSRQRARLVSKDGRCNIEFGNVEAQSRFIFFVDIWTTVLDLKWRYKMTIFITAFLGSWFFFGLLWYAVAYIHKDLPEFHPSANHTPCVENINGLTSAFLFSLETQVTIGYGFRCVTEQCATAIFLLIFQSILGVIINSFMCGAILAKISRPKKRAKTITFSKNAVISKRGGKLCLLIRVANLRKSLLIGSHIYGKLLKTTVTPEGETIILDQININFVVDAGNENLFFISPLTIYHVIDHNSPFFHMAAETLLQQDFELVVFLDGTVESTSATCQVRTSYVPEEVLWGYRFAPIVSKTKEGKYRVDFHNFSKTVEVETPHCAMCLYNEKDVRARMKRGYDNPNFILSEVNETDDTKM
ROMK hit retest – ROMK channel modulator hit retest, confirmation, cell-based, thallium flux, duplicate, resupplied hits; shares compounds with ROMK primary; actives 54% (n = 3,000); normalized thallium flux (F/F0 slope) at 10 µM; fluorescence ratio; stronger effect = lower value;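 active = Flux at 10 µM at least 3 SD below or above vehicle control mean in one or both replicates; inconclusive = no clear call, values can overlap the other calls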
A number is an active result; – = inactive; ? = inconclusive; · = not tested or not shown. Only a selection was taken, and hits are over-represented in it overall.

SMILES | Calb biofilm kill | ROMK primary | ROMK hit retest
NS(=O)(=O)c1ccc(NC(=O)CN2C(=O)C3C4C=CC(C4)C3C2=O)cc1 (stereo unspecified) | – | · | ·
O=c1[nH]c2ccccc2nc1C(F)(F)F | – | · | ·
O=C(c1cccc([N+](=O)[O-])c1)c1ccccn1 | – | · | ?
COc1ccnc(N=CNOCc2ccc(Cl)cc2)c1C#N | – | · | ·
Cc1nc2ccccc2c(=O)n1/N=C/c1ccc2ccccc2c1O | – | · | –
COc1ccc(Cn2c3ccc(OC)cc3c3nc4ccccc4nc32)cc1 | – | · | ·
Cc1ccc(S(=O)(=O)/N=C/c2cc(Br)ccc2O)cc1 | – | – | ·
O=S(=O)(NCc1ccccc1)c1ccc(S(=O)(=O)NCC2CCCO2)cc1 (stereo unspecified) | – | – | ·
Cc1onc(-c2ccccc2)c1C(=O)N1CCN(C)CC1 | · | – | ·
O=C(CSc1c2c(nc3cc(Cl)ccc13)CCCC2)NCCCN1CCOCC1 | – | -1.78 | –
Cc1ccccc1NC(=S)N(CCCN1CCCCC1)Cc1ccco1 | – | – | ·
Cc1c(C(=O)O)oc2c1/C(=N\O)CCC2 | – | · | ·
C/C(Cl)=C\Cn1c(NCCCn2ccnc2)nc2c1c(=O)n(C)c(=O)n2C | · | – | ·
CC1CCN(S(=O)(=O)c2cccc(C(=O)N(Cc3ccccc3)c3ccccn3)c2)CC1 | – | -4 | 0.062
Cc1cccc(C2c3[nH]c4ccccc4c3CCN2C(=O)c2nn(C)c(=O)c3ccccc23)n1 (stereo unspecified) | – | -4 | 0.066
CCCCCCCCn1c2c(c(=N)c3ccccc31)CCC2 | – | -6.6 | 0.039
NC(=O)N/N=C/c1ccccc1OC(=O)c1ccccc1Br | – | -3.2 | 0.052
O=[N+]([O-])c1cc(-c2ncccn2)c([N+](=O)[O-])s1 | – | – | 0.06
CCN(CC)c1ccc(C=N/C(C#N)=C(\N)C#N)cc1 | · | · | ?
COc1ccc(N2CCN(C(=O)c3ccc(N(C)S(=O)(=O)c4ccc(C)cc4)cc3)CC2)cc1 | – | – | ·
COC(=O)[C@@H]1C[C@@]2(O)[C@H](O)[C@H](O)[C@H](O)C[C@H]2N1Cc1ccccc1OS(=O)(=O)c1ccc(C)cc1 | – | · | ·
C/C(=N\NC(=O)CNC(=O)c1ccncc1)c1ccc(C)cc1 | – | – | ·
CCOC(=O)C1CCN(C(=O)CSc2ccc(Br)cc2)CC1 | – | – | ·
CN1CCN(/C=C2\SC(=S)NC2=O)CC1 | · | – | ·
CCC(=O)Nc1ccc2c(c1)ncn2C | – | – | ·
SMILES | Calb biofilm kill | ROMK primary | ROMK hit retest
Cc1cccc(C(=O)N2CCC(=O)N(C(COCc3cccc(Cl)c3)Cc3ccccc3)CC2)c1 (stereo unspecified) | – | -3.7 | 0.056
COc1ccc(OC)c(-c2cc(-c3cccnc3)nc(N)c2C#N)c1 | – | 3.5 | –
COc1cc(C=Nc2cccc([N+](=O)[O-])c2C)ccc1OC(C)=O | – | – | ·
c1coc(CNc2ncnc3sc4c(c23)CCCCC4)c1 | · | · | 0.0619
CC1(C)Cc2c(C#N)c(SCC(=O)c3ccccc3)nc(N3CCOCC3)c2CO1 | · | -3.91 | 0.0532
Cc1cc(C)c2[nH]c(=O)c(CN(Cc3ccc4c(c3)OCO4)Cc3nnnn3C3CCCC3)cc2c1 | · | -3.2 | ?
CCOc1ccc(NC(=O)CN2C(=O)CSC(C)C2=O)cc1 (stereo unspecified) | – | – | ·
Cc1ccc(NC(=O)C(CC(C)C)NC(N)=O)cc1Cl (stereo unspecified) | – | · | ·
COc1ccc(NC(=S)NC(NC(=O)c2cccc(Cl)c2)C(Cl)(Cl)Cl)c([N+](=O)[O-])c1 (stereo unspecified) | – | · | ·
CCCn1c(NC(=O)c2cccc(S(=O)(=O)N3CCCC3)c2)nc2ccccc21 | · | · | –
CC(=O)[C@H]1CC[C@H]2[C@@H]3CCC4=CC(=O)CC[C@]4(C)[C@H]3CC[C@]12C | – | · | 0.0653
CC1CCN(C(=O)CSCC(=O)Nc2nc(-c3cccs3)cs2)CC1 | · | · | 0.065
O=C1CCN(CCc2ccccc2)CCN1CCSc1ccc(Br)cc1 | – | · | ·
CCc1[nH]nc2c1C1(C(=O)N(Cc3ccccc3)c3ccccc31)C(C#N)=C(N)O2 (stereo unspecified) | · | – | ·
O=C(NCC1CCCN(Cc2cccc(OCCO)c2)C1)c1ccc(F)cc1 (stereo unspecified) | – | – | ·
Cc1cc(C(C)(C)C)ccc1OCCCCN1CCCC1 | – | – | ·
Clc1ccc(-c2c[n+](Cc3cccc(Cl)c3)c3n2CCC3)cc1 | – | – | ·
CC(C)CCNC(=O)CC1Nc2c3ccccc3nc(=S)n2C1=O (stereo unspecified) | · | – | ·
COc1ccc(C(=O)Nc2ccc3c(c2)nc(CCNC(C)=O)n3C)cc1 | · | 2.97 | –
O=C(C1=C[C@@H](c2ccc(Br)cc2)C[C@@H](OCc2ccc(CO)cc2)O1)N1CCN(Cc2ccccc2)CC1 | – | · | ·
Cc1ccccc1Cn1nc(C)c(NC(=O)/C=C/c2cnn(C)c2C)c1C | – | – | ·
O=C(COC(=O)c1cc(-c2ccc(F)cc2)nc2ccccc12)NCC1CCCO1 (stereo unspecified) | – | -4.36 | 0.0658
Cc1nc2ccccc2c(=O)n1/N=C/c1ccccc1O | – | – | ·
COc1ccccc1/C=c1\sc2nc(-c3ccco3)nn2c1=O | · | – | ·
COc1ccc(NC(=O)C(NC(=O)CC2NC(=O)NC2=O)c2ccccc2)cc1 (stereo unspecified) | – | – | ·
SMILES | Calb biofilm kill | ROMK primary | ROMK hit retest
COc1cc(C(=O)Nc2ccc3c(c2)CCN3C(C)=O)cc(OC)c1OC | – | 4.5 | –
CC1=C(C)CC(C(=O)NCCc2ccccc2)C(C(=O)O)C1 (stereo unspecified) | · | – | ·
CCOC(=O)c1c(NC(=O)c2ccco2)sc2c1CCCCC2 | · | – | ·
Oc1nc(Nc2ccc(F)cc2)sc1/C=C1\C=Nc2ccccc21 | – | – | ·
CC(=O)OCC(OC(C)=O)C(OC(C)=O)C(OC(C)=O)C(=O)Nc1ccc(C)cc1 (stereo unspecified) | · | · | –
CCCOc1ccc(CCC(=O)N/N=C/c2ccco2)cc1 | – | · | ·
Cc1nnc2n(-c3ccccc3)c(=O)c3c4c(sc3n12)COC(C(C)C)C4 (stereo unspecified) | · | – | ·
Cc1cccc2c3nc4ccccc4nc3n(CCCN3C(=O)c4ccccc4C3=O)c12 | – | · | 0.065
S=C(c1ccc(-c2ccc(Br)cc2)o1)N1CCCCC1 | – | – | ·
CCn1c(SCC(=O)c2c[nH]c3ccccc23)nc2cc(S(=O)(=O)N3CCOCC3)ccc21 | – | – | ·
Cc1ccc(N2C(=O)[C@@H]3[C@H](C2=O)[C@H]2C=C(C(=O)c4ccccc4)C=CN2[C@@H]3C(=O)c2ccc(Cl)cc2)cc1 | – | · | –
C=CCN=c1scc(-c2ccco2)n1/N=C/c1ccc(O)c(O)c1O | – | · | ·
CCCCSc1nn[nH]n1 | · | – | ·
CCOC(=O)COc1cccc2c(=O)n(CC(=O)NCc3ccccc3)ccc12 | – | 4.7 | –
CCc1ccc(N(C(=O)c2snc(C(N)=O)c2N)C(C(=O)NCC2CCCO2)c2cccs2)cc1 (stereo unspecified) | – | – | ·
COc1ccccc1N1CCN(Cc2ccc(Br)o2)CC1 | · | – | ·
COc1cccc(/C=N/n2c(SC)nnc2-c2ccccc2)c1O | · | 3.6 | –
CN(Cc1ccccc1)C(=O)COC(=O)c1ccc(S(=O)(=O)N(C)C)cc1 | – | – | ·

Screening results (PubChem BioAssay)
